Data published in ChEMBL document CHEMBL1125741, “Synthesis and anticonvulsant activity of imidooxy derivatives” (J Med Chem, 1991).
The source made the active and inactive calls. No cut-off for these calls is given here.

Tests used:
[1] = Time of peak effect (TPE) for activity; assay type: ADME; set-up: unit not given here
Method in brief: (§1)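 Phase II quantitation, drug given ip. ED50 in the MES or scMet test was taken at the time of peak effect, with the peak time set in MES for some compounds and in scMet for others. Rotorod TD50 was taken at the time of peak neurologic deficit. Values are in mg/kg with 95% confidence limits. Protective index is TD50/ED50.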

Gallus gallus [2] = experiment: Compound was evaluated for effective dose by subcutaneous pentylenetetrazole test after intraperitoneal administration of the compound; Not Effective; assay type: functional, organism-based; method in brief: as §1
[3] = Time of peak effect (TPE) for toxicity; set-up: unit not given here; method in brief: as §1
[4] = Protective index which is the ratio of TD50 to ED50 of in maximal electroshock test.; assay type: functional; method in brief: as §1
[5] = Compound was evaluated for toxic dose at peak neurologic deficit after intraperitoneal administration of the compound.; assay type: ADME, organism-based, Gallus gallus; details: chicken, in vivo, ip
Method in brief: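 Mice received compound dissolved or suspended in 30% polyethylene glycol 400 by intraperitoneal injection. Neurological toxicity was scored as failure on the rotorod test. Testing was run through the NINCDS Antiepileptic Drug Development Program.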

[6] = Protective index which is the ratio of TD50 to ED50 of against subcutaneous pentylenetetrazole test; assay type: functional; method in brief: as §1
Gallus gallus [7] = experiment: Anticonvulsant activity by maximal electroshock test at a dose of 100 mg/kg against young chicks after 30 min; 2/3; assay type: functional
Gallus gallus [8] = experiment: Anticonvulsant activity by subcutaneous pentylenetetrazole test at a dose of 100 mg/kg against young chicks after 30 min; 0/0; assay type: functional
Gallus gallus [9] = experiment: Compound was evaluated for effective dose by maximal electroshock test after intraperitoneal administration of the compound.; assay type: functional; details: ip; method in brief: as §1
Gallus gallus [10] = experiment: Toxicity test (number of animals exhibiting toxicity / number of animals tested) done at a dose 100 mg/kg against young chicks after 4 hr; 4/4; assay type: organism-based; set-up: dose 100 mg/kg; details: chicken, in vivo
Gallus gallus [11] = experiment: Toxicity test (number of animals exhibiting toxicity / number of animals tested) done at a dose 100 mg/kg against young chicks after 30 min; 8/8; assay type: organism-based; set-up: dose 100 mg/kg; details: chicken, in vivo, 0.5 h
Gallus gallus [12] = experiment: Anticonvulsant activity by maximal electroshock test at a dose of 100 mg/kg against young chicks after 30 min; 1/3; assay type: functional
Gallus gallus [13] = experiment: Toxicity test (number of animals exhibiting toxicity / number of animals tested) done at a dose 100 mg/kg against young chicks after 4 hr; […]; assay type: organism-based; set-up: dose 100 mg/kg; details: chicken, in vivo
Gallus gallus [14] = experiment: Anticonvulsant activity by subcutaneous pentylenetetrazole test at a dose of 300 mg/kg against young chicks after 30 min; 1/1; assay type: functional
Gallus gallus [15] = experiment: Toxicity test (number of animals exhibiting toxicity / number of animals tested) at a dose of 30 mg/kg after 0.50 hr; 0/8; assay type: organism-based; set-up: dose 30 mg/kg; details: chicken, in vivo, 0.5 h
Gallus gallus [16] = experiment: Toxicity test (number of animals exhibiting toxicity / number of animals tested) at a dose of 30 mg/kg after 2 hr; 8/8; assay type: organism-based; set-up: dose 30 mg/kg; details: chicken, in vivo
Gallus gallus [17] = experiment: Toxicity test (number of animals exhibiting toxicity / number of animals tested) at a dose of 30 mg/kg after 1 hr; 1/8; assay type: organism-based; set-up: dose 30 mg/kg; details: chicken, in vivo
Gallus gallus [18] = experiment: Subcutaneous pentylenetetrazole test (ScMet) (number of animals protected / number of animals tested) at a dose of 30 mg/kg after 0.50 hr; 4/8; assay type: functional
Gallus gallus [19] = experiment: Toxicity test (number of animals exhibiting toxicity / number of animals tested) at a dose of 30 mg/kg after 0.25 hr; 0/8; assay type: organism-based; set-up: dose 30 mg/kg; details: chicken, in vivo
Gallus gallus [20] = experiment: Toxicity test (number of animals exhibiting toxicity / number of animals tested) at a dose of 30 mg/kg after 4 hr; 8/8; assay type: organism-based; set-up: dose 30 mg/kg; details: chicken, in vivo
Gallus gallus [21] = experiment: Subcutaneous pentylenetetrazole test (ScMet) (number of animals protected / number of animals tested) at a dose of 30 mg/kg after 0.25 hr; 4/8; assay type: functional
Gallus gallus [22] = experiment: Subcutaneous pentylenetetrazole test (ScMet) (number of animals protected / number of animals tested) at a dose of 30 mg/kg after 2 hr; 8/8; assay type: functional
Gallus gallus [23] = experiment: Subcutaneous pentylenetetrazole test (ScMet) (number of animals protected / number of animals tested) at a dose of 30 mg/kg after 1 hr; 8/8; assay type: functional
Gallus gallus [24] = experiment: Toxicity test (number of animals exhibiting toxicity / number of animals tested) at a dose of 50 mg/kg after 1 hr; 7/8; assay type: organism-based; set-up: dose 50 mg/kg; details: chicken, in vivo
Gallus gallus [25] = experiment: Toxicity test (number of animals exhibiting toxicity / number of animals tested) at a dose of 30 mg/kg after 6 h; 8/8; assay type: organism-based; set-up: dose 30 mg/kg; details: chicken, in vivo
Gallus gallus [26] = experiment: Toxicity test (number of animals exhibiting toxicity / number of animals tested) at a dose of 50 mg/kg after 0.50 hr; 4/8; assay type: organism-based; set-up: dose 50 mg/kg; details: chicken, in vivo, 0.5 h
Gallus gallus [27] = experiment: Toxicity test (number of animals exhibiting toxicity / number of animals tested) at a dose of 50 mg/kg after 2 hr; 6/8; assay type: organism-based; set-up: dose 50 mg/kg; details: chicken, in vivo
Gallus gallus [28] = experiment: Anticonvulsant activity by subcutaneous pentylenetetrazole test at a dose of 30 mg/kg against young chicks after 4 hr; 1/1; assay type: functional
Gallus gallus [29] = experiment: Anticonvulsant activity by maximal electroshock test at a dose of 300 mg/kg against young chicks after 30 min; 1/1; assay type: functional
Gallus gallus [30] = experiment: Anticonvulsant activity by subcutaneous pentylenetetrazole test at a dose of 300 mg/kg against young chicks after 30 min; 0/0; assay type: functional
Gallus gallus [31] = experiment: Anticonvulsant activity by subcutaneous pentylenetetrazole test at a dose of 100 mg/kg against young chicks after 30 min; 1/1; assay type: functional
Gallus gallus [32] = experiment: Anticonvulsant activity by maximal electroshock test at a dose of 30 mg/kg against young chicks after 30 min; 1/1; assay type: functional
Gallus gallus [33] = experiment: Anticonvulsant activity by subcutaneous pentylenetetrazole test at a dose of 30 mg/kg against young chicks after 30 min; 1/1; assay type: functional

SMILES: O=C1NC(=O)C(c2ccccc2)(c2ccccc2)N1 [PHENYTOIN]
- TPE [1]: 2
- ED50 (Gallus gallus [2]): inactive
- TPE [3]: 2

SMILES: O=C1CC2(CCCC2)C(=O)N1OCc1ccccc1
- TPE [1]: 0.25
- PI [4]: 4.5
- TD50 [5]: > 500 mg/kg
- TPE [3]: 4

SMILES: CCCC(CCC)C(=O)O [VALPROIC ACID]
- TPE [1]: 0.25
- PI [4]: 1.57
- TPE [3]: 0.25
- PI [6]: 2.87

SMILES: O=C1c2cccc3cccc(c23)C(=O)N1[O-].[Na+]
- TPE [1]: 0.25
- TPE [3]: 4
- PI [6]: 0.84

SMILES: O=C1c2ccccc2C(=O)N1O
- TPE [1]: 0.25
- PI [4]: 0.99
- No. of animals protected/animals tested (Gallus gallus [7]): 2
- No. of animals protected/animals tested (Gallus gallus [8]): 0
- ED50 (Gallus gallus [9]): 95.4 mg/kg
- No. of animals protected/animals tested (Gallus gallus [10]): 4
- TPE [3]: 0.25
- No. of animals protected/animals tested (Gallus gallus [11]): 8

SMILES: NC(=O)N1c2ccccc2C=Cc2ccccc21 [CARBAMAZEPINE]
- TPE [1]: 0.25
- ED50 (Gallus gallus [2]): inactive
- TPE [3]: 0.25

SMILES: CCOC(=O)ON1C(=O)CCC1=O
- No. of animals protected/animals tested (Gallus gallus [12]): 1
- No. of animals protected/animals tested (Gallus gallus [13]): 4
- No. of animals protected/animals tested (Gallus gallus [14]): 1

SMILES: CCC1(c2ccccc2)C(=O)NC(=O)NC1=O [PHENOBARBITAL]
- TPE [1]: 1
- TPE [3]: 0.5

SMILES: C=C(CON1C(=O)CCC1=O)C(=O)OC
- No. of animals protected/animals tested (Gallus gallus [15]): 0
- No. of animals protected/animals tested (Gallus gallus [16]): 8
- No. of animals protected/animals tested (Gallus gallus [17]): 1
- No. of animals protected/animals tested (Gallus gallus [18]): 4
- No. of animals protected/animals tested (Gallus gallus [19]): 0
- No. of animals protected/animals tested (Gallus gallus [20]): 8
- No. of animals protected/animals tested (Gallus gallus [21]): 4
- No. of animals protected/animals tested (Gallus gallus [22]): 8
- No. of animals protected/animals tested (Gallus gallus [23]): 8
- No. of animals protected/animals tested (Gallus gallus [24]): 7
- No. of animals protected/animals tested (Gallus gallus [25]): 8
- No. of animals protected/animals tested (Gallus gallus [26]): 4
- No. of animals protected/animals tested (Gallus gallus [27]): 6

SMILES: C=C(CON1C(=O)c2ccccc2C1=O)C(=O)OC
- TPE [1]: 1
- No. of animals protected/animals tested (Gallus gallus [28]): 1
- No. of animals protected/animals tested (Gallus gallus [29]): 1
- No. of animals protected/animals tested (Gallus gallus [30]): 0
- No. of animals protected/animals tested (Gallus gallus [31]): 1
- No. of animals protected/animals tested (Gallus gallus [10]): 4
- No. of animals protected/animals tested (Gallus gallus [32]): 1
- TPE [3]: 4
- No. of animals protected/animals tested (Gallus gallus [33]): 1
- PI [6]: 0.72

SMILES: CCC1(C)CC(=O)NC1=O (stereo not given) [ETHOSUXIMIDE]
- TPE [1]: 0.5
- TPE [3]: 0.5
